Laboratory results taken from ChEMBL document CHEMBL4400527, “Development of bioactive gemcitabine-D-Lys6-GnRH prodrugs with linker-controllable drug release rate and enhanced biopharmaceutical profile” (Eur J Med Chem, 2019).

Assays:
[1] = target: T1, Gonadotropin-releasing hormone receptor (Homo sapiens, UniProt P30968); test: Displacement of [125I]-D-Tyr6-His5-GnRH from recombinant human GnRH receptor expressed in HEK293 cell membrane measured after 16 to 19 hrs by gamma counting method; assay type: cell membranes
T1 sequence (P30968 whole entry): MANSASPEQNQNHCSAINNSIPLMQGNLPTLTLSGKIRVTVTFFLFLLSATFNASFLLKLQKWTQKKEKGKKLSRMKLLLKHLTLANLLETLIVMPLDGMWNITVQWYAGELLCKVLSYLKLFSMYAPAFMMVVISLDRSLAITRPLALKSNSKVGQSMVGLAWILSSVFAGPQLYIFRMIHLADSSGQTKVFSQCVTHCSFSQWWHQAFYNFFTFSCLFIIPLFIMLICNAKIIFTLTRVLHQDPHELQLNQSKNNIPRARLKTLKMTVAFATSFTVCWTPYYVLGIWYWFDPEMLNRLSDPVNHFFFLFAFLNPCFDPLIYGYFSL
In short: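 Membranes from HEK 293 cells stably expressing human GnRH-R were incubated with 100,000-120,000 cpm [¹²⁵I]-D-Tyr⁶-His⁵-GnRH plus increasing conjugate concentrations. Buffer was 25 mM HEPES, 1 mM CaCl₂, 10 mM MgCl₂, 0.5% BSA, pH 7.4, final volume 0.2 mL, 4 °C for 16-19 h. Samples filtered on PEI-soaked GF/C, washed with ice-cold Tris-HCl and gamma counted. Nonspecific binding defined with 1000 nM triptorelin.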

[2] = tested on: MDA-MB-231; test: Antiproliferative activity against human MDA-MB-231 cells measured after 72 hrs by MTT assay; assay type: functional, cell-based; conditions: MDA-MB-231, 72 h
In short: (§1)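 Cells (RPMI for DU145, PC3, MDA-MB-231; DMEM for MCF7; 10% FBS, 37 °C, 5% CO₂) plated at 5 x 10³/well. After 24 h, medium replaced with compound at 10-40,000 nM for 72 h. MTT 0.3 mg/mL in PBS for 3 h, formazan dissolved in DMSO, OD at 570 nm with 690 nm reference. IC50 from four-parameter logistic fit; three experiments in triplicate.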

[3] = tested on: PC-3; test: Antiproliferative activity against human PC3 cells measured after 72 hrs by MTT assay; assay type: functional, cell-based; conditions: PC-3, 72 h; in short: as §1
[4] = tested on: MCF7; test: Antiproliferative activity against human MCF7 cells measured after 72 hrs by MTT assay; assay type: functional, cell-based; conditions: MCF7, 72 h; in short: as §1
[5] = tested on: DU-145; test: Antiproliferative activity against human DU145 cells measured after 72 hrs by MTT assay; assay type: functional, cell-based; conditions: DU-145, 72 h; in short: as §1
[6] = Drug level in C57BL/6N mouse blood at 10 mg/kg, ip measured after 30 mins by LC-MS/MS analysis; assay type: ADME, organism-based; conditions: whole blood, read-out: Drug uptake
In short: (§2)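 Male C57BL/6N mice, 8-12 weeks old, fasted overnight (n = 5/group), given conjugate 10 mg/kg (6.3 µmol/kg) IP in saline. Serial tail bleeds of 10 µL at 0.25, 0.5, 1, 2, 4, 6 and 8 h into 0.1 M citric acid, pH 4.5. Stored at -80 °C, processed by protein precipitation and evaporation. Conjugate, gemcitabine and dFdU measured.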

[7] = Prodrug activation in human DU145 cells assessed as dFdU release at 10 uM measured after 8 hrs by LC-MS/MS analysis; assay type: cell-based; conditions: du-145, 8 h
In short: (§3)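 DU145 cells seeded at 2 x 10⁶ cells/well and exposed to 10 µΜ compound for 1, 4 or 8 h. Medium removed, cells washed twice with ice-cold PBS, lysed in ice-cold MeCN-water (3:2) by scraping, then vortexed, sonicated and spun 3 min at 16,060 g. Conjugate, gemcitabine and dFdU quantified per 10⁶ cells.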

[8] = Stability of the compound in human plasma at 1 ug/ml measured up to 4 hrs by LC-MS/MS analysis; assay type: ADME, cell-free
In short: (§4)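 Human plasma spiked with conjugate at 1 µg/mL. Triplicate 50 µL samples taken at 0, 0.08, 0.5, 1 and 4 h, mixed with 150 µL acetonitrile and stored at -80 °C. Intact conjugate and released gemcitabine followed.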

[9] = Prodrug activation in human DU145 cells assessed as gemcitabine release at 10 uM measured after 8 hrs by LC-MS/MS analysis; assay type: cell-based; conditions: du-145, 8 h; in short: as §3
[10] = Prodrug activation in human plasma assessed as gemcitabine release at 1 ug/ml measured up to 4 hrs by LC-MS/MS analysis; assay type: cell-free; in short: as §4
[11] = Prodrug activation in C57BL/6N mouse blood assessed as dFdU release at 10 mg/kg, ip measured up to 8 hrs by LC-MS/MS analysis; assay type: organism-based; conditions: in vivo; in short: as §2
[12] = Stability of the compound in RPMI medium at 1 uM measured after 72 hrs by LC-MS/MS analysis; assay type: physicochemical
In short: (§5)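 Conjugates at 1 µΜ incubated at 37 °C in RPMI with 10% FBS and 1% P/S. Triplicate samples taken at 0, 1, 2, 4, 8, 24, 48 and 72 h, mixed with initial mobile phase, stored at -80 °C. Analysed by LC-MS/MS.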

[13] = AUC (1 to 8 hrs) in human DU145 cells assessed per million cells at 10 uM by LC-MS/MS analysis; assay type: ADME, cell-based; set-up: time 1-8 hr, dose 10 uM; conditions: du-145, 10 µM; in short: as §3
[14] = Drug level in C57BL/6N mouse blood at 10 mg/kg, ip measured after 15 mins by LC-MS/MS analysis; assay type: ADME, organism-based; conditions: whole blood, read-out: Drug uptake; in short: as §2
[15] = Prodrug activation in C57BL/6N mouse blood assessed as dFdU release at 10 mg/kg, ip measured after 1 hr by LC-MS/MS analysis; assay type: organism-based; conditions: in vivo; in short: as §2
[16] = Cmax in human DU145 cells assessed per million cells at 10 uM measured after 4 hrs by LC-MS/MS analysis; assay type: ADME, cell-based; set-up: dose 10 uM; conditions: du-145, 4 h; in short: as §3
[17] = Prodrug activation in C57BL/6N mouse blood assessed as gemcitabine release at 10 mg/kg, ip measured after 30 mins by LC-MS/MS analysis; assay type: organism-based; conditions: in vivo, 0.5 h; in short: as §2
[18] = Prodrug activation in C57BL/6N mouse blood assessed as gemcitabine release at 10 mg/kg, ip measured up to 8 hrs by LC-MS/MS analysis; assay type: organism-based; conditions: in vivo; in short: as §2
[19] = Stability of the compound in RPMI medium assessed as compound degradation at 1 uM measured <24 hrs by LC-MS/MS analysis; assay type: physicochemical; conditions: read-out: Drug degradation; in short: as §5

Row | IC50 [1] [nM] | IC50 [2] [nM] | IC50 [3] [nM] | IC50 [4] [nM] | IC50 [5] [nM] | concentration at 0.5 h [6] [ng/mL] | Drug metabolism [7] | Stability [8] | Drug metabolism [9] | Drug metabolism [10] | Drug metabolism [11] | Stability [12] | AUC [13] [ng/10^6 cells × hr] | concentration at 0.25 h [14] [ng/mL] | Drug metabolism [15] [ng/mL] | Cmax [16] | Drug metabolism [17] [ng/mL] | Drug metabolism [18] | degraded at 24 h, 1 µM [19] [%] | SMILES
1 | 10.5 | > 40000 | > 40000 | > 40000 | > 40000 |  |  |  |  |  |  |  |  |  |  |  |  |  |  | CC(C)C[C@H](NC(=O)[C@@H](CCCCN)NC(=O)[C@H](Cc1ccc(O)cc1)NC(=O)[C@H](CO)NC(=O)[C@H](Cc1c[nH]c2ccccc12)NC(=O)[C@H](Cc1cnc[nH]1)NC(=O)[C@@H]1CCC(=O)N1)C(=O)N[C@@H](CCCNC(=N)N)C(=O)N1CCC[C@H]1C(=O)NCC(N)=O
2 |  | 1570 | 416 | 38 | 213 | 3 |  |  |  |  |  |  |  |  |  |  |  |  |  | Nc1ccn([C@@H]2O[C@H](CO)[C@@H](O)C2(F)F)c(=O)n1 [GEMCITABINE]
3 | 0.69 | > 40000 | > 40000 | 621 | > 40000 | 4000 | Metabolite_Notdetected | Stable | Metabolite_Notdetected | Metabolite_Notdetected | Metabolite_Notdetected | Stable | 62.8 | 4000 |  |  |  |  |  | CC(C)C[C@H](NC(=O)[C@@H](CCCCNC(=O)OC[C@H]1O[C@@H](n2ccc(N)nc2=O)C(F)(F)[C@@H]1O)NC(=O)[C@H](Cc1ccc(O)cc1)NC(=O)[C@H](CO)NC(=O)[C@H](Cc1c[nH]c2ccccc12)NC(=O)[C@H](Cc1cnc[nH]1)NC(=O)[C@@H]1CCC(=O)N1)C(=O)N[C@@H](CCCNC(=N)N)C(=O)N1CCC[C@H]1C(=O)NCC(N)=O
4 | 2.4 | 2390 | 937 | 55.5 | 684 |  | Metabolite_Notdetected | Unstable | Metabolite_Detected | Metabolite_Detected |  |  | 38.6 |  | 500 | 8 ng/10^6 cells | 300 | Metabolite_Detected | 100 | CC(C)C[C@H](NC(=O)[C@@H](CCCCNC(=O)CCCCCNC(=O)CCC(=O)OC[C@H]1O[C@@H](n2ccc(N)nc2=O)C(F)(F)[C@@H]1O)NC(=O)[C@H](Cc1ccc(O)cc1)NC(=O)[C@H](CO)NC(=O)[C@H](Cc1c[nH]c2ccccc12)NC(=O)[C@H](Cc1cnc[nH]1)NC(=O)[C@@H]1CCC(=O)N1)C(=O)N[C@@H](CCCNC(=N)N)C(=O)N1CCC[C@H]1C(=O)NCC(N)=O
5 | 0.11 | > 40000 | > 40000 | 449 | 9760 | 5000 | Metabolite_Notdetected | Stable | Metabolite_Notdetected | Metabolite_Notdetected | Metabolite_Notdetected | Stable | 88.7 | 4000 |  | 15 ng/10^6 cells in 4 h |  |  |  | CC(C)C[C@H](NC(=O)[C@@H](CCCCNC(=O)O[C@@H]1[C@@H](CO)O[C@@H](n2ccc(N)nc2=O)C1(F)F)NC(=O)[C@H](Cc1ccc(O)cc1)NC(=O)[C@H](CO)NC(=O)[C@H](Cc1c[nH]c2ccccc12)NC(=O)[C@H](Cc1cnc[nH]1)NC(=O)[C@@H]1CCC(=O)N1)C(=O)N[C@@H](CCCNC(=N)N)C(=O)N1CCC[C@H]1C(=O)NCC(N)=O
